Numbering of substitutions follows the chain as printed. In names and notes the source's numbering stands. Like-named read-outs stand apart in the source and are kept apart here. Positions of bridges follow the written chain, without caps; N, C: chain ends. Non-standard residues stand in square brackets, D forms with d. Residues, ends and D or L forms follow the SMILES beside them. R8 = C=CCCCCCC[C@@](C)(N)C(=O)O; S5 = C=CCCC[C@](C)(N)C(=O)O
What was measured:
HEK293T cells [1] = experiment: LC3-II and p62 Western blots after peptide treatment, HEK293T cells; format: cell-based; conditions: 3 h
Method in brief: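 HEK293T cells were treated 3 h with peptide or scrambled Tat control at 10 µM (low) or 20 µM (high) in the culture medium, without or with chloroquine. Lysates were Western blotted for LC3-I/LC3-II lipidation and p62 levels.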

EGFR [2] = experiment: EGFR degradation assay, A549 cells; format: cell-based; conditions: n = 3
Method in brief: (§1)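 Overexpression arm: cells were transfected with FLAG-UVRAG wild-type or Leu-to-Glu mutants, or vector. Cells were washed in PBS, serum-starved overnight in DMEM, then given DMEM with 20 mM Hepes, 0.2% BSA and 200 ng/mL EGF. Peptide arm: 20 µM peptide or control was added together with EGF. At each time point, 20 µg lysate was immunoblotted for EGFR, normalized to β-actin and to time 0. Three independent experiments, mean ± SEM.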

EGFR [3] = experiment: EGFR degradation assay, H1975 cells; format: cell-based; conditions: peptide 20 μM, 15 h after EGF, n = 3
Method in brief: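 H1975 cells were serum-starved overnight in DMEM, then stimulated with 200 ng/mL EGF in DMEM with 20 mM Hepes and 0.2% BSA, together with 20 µM peptide or scrambled control. At each time point, 20 µg lysate was immunoblotted for EGFR. EGFR was normalized to β-actin and to time 0, from three independent experiments.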

[4] = tested on: Beclin 1–Atg14L interaction; experiment: Co-IP of Beclin 1–Atg14L interaction, HEK293T; format: cell-based; conditions: peptide 20 μM added to cell lysate
[5] = molecular target: Beclin 1 coiled-coil domain (Rattus norvegicus, UniProt Q91XJ1); experiment: ITC binding of designed peptides to Beclin 1 coiled-coil domain
[6] = tested on: HeLa cells stably expressing GFP-LC3; experiment: Confocal imaging of GFP-LC3 puncta in HeLa cells stably expressing GFP-LC3; format: cell-based; conditions: HeLa GFP-LC3, 3 h, n = 3
Method in brief: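 HeLa cells stably expressing GFP-LC3 were treated 3 h with peptide, scrambled control or water vehicle, with or without 25 µM chloroquine. Cells were imaged by confocal microscopy and GFP-LC3 puncta per cell were counted. Values are mean ± SEM, n = 3.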

[7] = tested on: Beclin 1 self-association; experiment: Co-IP of Beclin 1 self-association; format: cell-based; conditions: HEK293T
Method in brief: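 HEK293T cells co-transfected with GFP- and His-tagged Beclin 1. Peptide (stock 20 mM in water) was added at 20 µM either to the culture medium 6 h after transfection or to the lysate after lysis. A scrambled, unstapled Tat-fused control peptide was used at the same concentration. His-Beclin 1 association was then probed by co-IP.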

HEK293T cells [8] = experiment: MTT cytotoxicity / cell viability, HEK293T cells; format: cell-based; conditions: 12.5 and 25 µM, 5 h
EGFR [9] = experiment: EGFR degradation assay, HEK293T cells; format: cell-based; conditions: n = 3
Method in brief: as §1

A549 cells = experiment: MTT cytotoxicity / cell viability, A549 cells; format: cell-based; conditions: 12.5 and 25 µM, 5 h
[10] = tested on: Beclin 1–UVRAG interaction; experiment: Co-IP of Beclin 1–UVRAG interaction, HEK293T; format: cell-based; conditions: peptide 20 μM added to cell lysate
UVRAG coiled-coil domain [11] = experiment: ITC
UVRAG coiled-coil domain [12] = experiment: ITC; remark: listed apart in the source
UVRAG coiled-coil domain [13] = format: binding; conditions: ITC, relative to wild type
[14] = tested on: endogenous Beclin 1; EGFR; conditions: EGF-stimulated endocytic transport and lysosomal degradation of EGFR; cited from earlier work

UVRAG coiled-coil domain, sequence (Q8K245 whole entry, the tested form may be a part): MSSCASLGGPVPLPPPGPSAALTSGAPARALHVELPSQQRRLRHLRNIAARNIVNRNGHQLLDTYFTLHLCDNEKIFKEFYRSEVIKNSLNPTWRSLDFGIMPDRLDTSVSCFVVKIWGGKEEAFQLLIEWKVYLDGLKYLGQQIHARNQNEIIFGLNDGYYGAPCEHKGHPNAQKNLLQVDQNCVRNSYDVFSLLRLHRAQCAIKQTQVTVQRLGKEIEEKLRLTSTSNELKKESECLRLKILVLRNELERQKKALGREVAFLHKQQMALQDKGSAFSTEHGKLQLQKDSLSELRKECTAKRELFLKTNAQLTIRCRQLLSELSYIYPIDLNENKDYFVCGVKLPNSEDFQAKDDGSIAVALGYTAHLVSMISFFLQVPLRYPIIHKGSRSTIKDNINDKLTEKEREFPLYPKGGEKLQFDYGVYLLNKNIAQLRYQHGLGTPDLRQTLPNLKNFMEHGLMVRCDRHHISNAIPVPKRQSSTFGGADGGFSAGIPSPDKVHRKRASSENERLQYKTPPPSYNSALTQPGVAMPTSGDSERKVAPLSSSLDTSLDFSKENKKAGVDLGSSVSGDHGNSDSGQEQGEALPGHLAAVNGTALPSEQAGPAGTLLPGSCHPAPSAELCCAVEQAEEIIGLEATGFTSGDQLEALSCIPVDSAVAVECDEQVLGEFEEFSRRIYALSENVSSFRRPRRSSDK

CCN(CC)CCCC(C)Nc1ccnc2cc(Cl)ccc12 (stereo not drawn) [CQ, chloroquine, reference compound]
p62 level with CQ treatment (HEK293T cells [1]; with CQ, even with Tat-SP4): elevated the p62 level

CC[C@H](C)[C@H](NC(=O)[C@H](CC(C)C)NC(=O)[C@H](CCCNC(=N)N)NC(=O)[C@H](CCCNC(=N)N)NC(=O)[C@H](CCCNC(=N)N)NC(=O)[C@H](CCCNC(=N)N)NC(=O)[C@H](CCC(N)=O)NC(=O)[C@H](CCCNC(=N)N)NC(=O)[C@H](CCCNC(=N)N)NC(=O)[C@H](CCCCN)NC(=O)[C@H](CCCCN)NC(=O)[C@H](CCCNC(=N)N)NC(=O)CNC(=O)[C@H](Cc1ccc(O)cc1)NC(C)=O)C(=O)N[C@@H](CO)C(=O)N[C@@H](CCC(=O)O)C(=O)N[C@@H](CC(C)C)C(=O)N[C@]1(C)CCCCCCC=CCCC[C@@](C)(C(=O)N[C@@H](C)C(N)=O)NC(=O)[C@H](CCCNC(=N)N)NC(=O)[C@H](CCC(N)=O)NC(=O)[C@H](CCCCN)NC(=O)[C@H](CCC(=O)O)NC(=O)[C@H](CCCNC(=N)N)NC(=O)[C@H](CC(=O)O)NC1=O [Tat-SP4] (Ac-YGRKKRRQRRRRLISEL[R8]DREKQR[S5]A-NH2; staple 18-25)
EGFR remaining (EGFR [2]; A549, peptide 20 μM, 2 h after EGF): ~75%
EGFR remaining (EGFR [2]; A549, peptide 20 μM, 5 h after EGF): ~25%
EGFR degradation (EGFR [3]): ~50%
endogenous Beclin 1 pulled down by Atg14L-GFP [4]: significantly enhanced
Kd [5]: ~6.8 µM
increase in LC3-II level (HEK293T cells [1]; 10 μM, with CQ, n = 3): approximately threefold
increase in LC3-II level (HEK293T cells [1]; 10 μM, without CQ, n = 3): approximately twofold
increase in LC3-II level (HEK293T cells [1]; 20 μM, with CQ, n = 3): approximately fivefold
increase in LC3-II level (HEK293T cells [1]; 20 μM, without CQ, n = 3): approximately threefold
reduction of p62 level (HEK293T cells [1]; without CQ, n = 3): ~50%
increase in GFP-LC3 dot numbers (autophagosomes) ([6]; absence of CQ): approximately twofold
increase in GFP-LC3 dot numbers (autophagosomes) ([6]; presence of 25 μM CQ): approximately twofold
Beclin 1 self-association (His-Beclin 1 pulled down by GFP-Beclin 1) ([7]; peptide 20 μM added to cell lysate): moderately reduced
Beclin 1 self-association (His-Beclin 1 pulled down by GFP-Beclin 1) ([7]; peptide 20 μM added to cell medium 6 h posttransfection): more prominent
cytotoxicity (MTT) (HEK293T cells [8]): negligible cytotoxicity
EGFR remaining (EGFR [9]; peptide 20 μM, 60 min post EGF (200 ng/mL)): ~30%
cytotoxicity (MTT) (A549 cells): negligible cytotoxicity
endogenous Beclin 1 pulled down by FLAG-UVRAG [10]: significantly more endogenous Beclin 1

CC[C@H](C)[C@H](NC(=O)[C@H](CC(C)C)NC(=O)[C@H](CC(C)C)NC(=O)[C@H](CCCNC(=N)N)NC(=O)[C@H](CCCNC(=N)N)NC(=O)[C@H](CCCNC(=N)N)NC(=O)[C@H](CCC(N)=O)NC(=O)[C@H](CCCNC(=N)N)NC(=O)[C@H](CCCNC(=N)N)NC(=O)[C@H](CCCCN)NC(=O)[C@H](CCCCN)NC(=O)[C@H](CCCNC(=N)N)NC(=O)CNC(=O)[C@H](Cc1ccc(O)cc1)NC(C)=O)C(=O)N[C@@H](CO)C(=O)N[C@@H](CCC(=O)O)C(=O)N[C@@H](CC(C)C)C(=O)N[C@]1(C)CCCCCCC=CCCC[C@@](C)(C(=O)N[C@@H](C)C(N)=O)NC(=O)[C@H](CCCNC(=N)N)NC(=O)[C@H](CCC(N)=O)NC(=O)[C@H](CCCCN)NC(=O)[C@H](CCC(=O)O)NC(=O)[C@H](CCCNC(=N)N)NC(=O)[C@H](CC(=O)O)NC1=O [Tat-SP9] (Ac-YGRKKRRQRRRLLISEL[R8]DREKQR[S5]A-NH2; staple 18-25; N-terminus and C-terminus assumed)
Kd [5]: ~56.2 µM

Beclin 1 coiled-coil domain (from UniProt Q91XJ1 174-264) (domain or fragment)
Kd (UVRAG coiled-coil domain [11]): 300 nM
Kd (UVRAG coiled-coil domain [12]): 3 µM

Beclin 1 coiled-coil region L210E (from UniProt Q91XJ1 174-264) (domain or fragment)
Kd (UVRAG coiled-coil domain [12]): 10 µM

Beclin 1 coiled-coil region R203E (from UniProt Q91XJ1 174-264) (domain or fragment)
Kd (UVRAG coiled-coil domain [12]): 10 µM

B1: R203E (protein)
chain: DSEQLQRELKELALEEERLIQELEDVEKNEKVVAENLEKVQAEAERLDQEEAQYQREYSEFKRQQLELDDELKSVENQMRYAQMQLDKLKK
reduction of binding affinity of Beclin 1–UVRAG interaction (UVRAG coiled-coil domain [13]): approximately three- to fivefold

B2: L210E (protein)
chain: B1 chain with E30R, L37E
reduction of binding affinity of Beclin 1–UVRAG interaction (UVRAG coiled-coil domain [13]): approximately three- to fivefold

B3: wild-type UVRAG: wild-type UVRAG (full length Mus musculus in cells; coiled-coil construct in vitro) (protein)
chain: MSASASVGGPVPQPPPGPAAALPPGSAARALHVELPSQQRRLRHLRNIAARNIVNRNGHQLLDTYFTLHLCSTEKIYKEFYRSEVIKNSLNPTWRSLDFGIMPDRLDTSVSCFVVKIWGGKENIYQLLIEWKVCLDGLKYLGQQIHARNQNEIIFGLNDGYYGAPFEHKGYSNAQKTILLQVDQNCVRNSYDVFSLLRLHRAQCAIKQTQVTVQKIGKEIEEKLRLTSTSNELKKKSECLQLKILVLQNELERQKKALGREVALLHKQQIALQDKGSAFSAEHLKLQLQKESLNELRKECTAKRELFLKTNAQLTIRCRQLLSELSYIYPIDLNEHKDYFVCGVKLPNSEDFQAKDDGSIAVALGYTAHLVSMISFFLQVPLRYPIIHKGSRSTIKDNINDKLTEKEREFPLYPKGGEKLQFDYGVYLLNKNIAQLRYQHGLGTPDLRQTLPNLKNFMEHGLMVRCDRHHTSSAIPVPKRQSSIFGGADVGFSGGIPSPDKGHRKRASSENERLQYKTPPPSYNSALAQPVTTVPSMGETERKITSLSSSLDTSLDFSKENKKKGEDLVGSLNGGHANVHPSQEQGEALSGHRATVNGTLLPSEQAGSASVQLPGEFHPVSEAELCCTVEQAEEIIGLEATGFASGDQLEAFNCIPVDSAVAVECDEQVLGEFEEFSRRIYALNENVSSFRRPRRSSDK
modifications: left off: FLAG, end not stated, kept
EGFR remaining (EGFR [2]; A549, UVRAG overexpression, 3 h after EGF (200 ng/mL)): ~40%
EGFR remaining (EGFR [2]; A549, UVRAG overexpression, 5 h after EGF (200 ng/mL)): ~5%
endolysosomal trafficking on overexpression [14]: enhanced endolysosomal trafficking
EGFR remaining (EGFR [9]; UVRAG overexpression, 120 min post EGF (200 ng/mL)): ~10%
